Measured values pooled from the literature.
Compare with care: the assays were run in different laboratories.
Target: Serine/threonine-protein kinase N1 (PKN1, Homo sapiens, UniProt Q16512)

Compound	observed	mode	technique	concentration	quantity	value
CO[C@@H](C)Cn1c(=O)n(C)c2cnc3ccc(-c4cncc(C(C)(C)O)c4)cc3c21	enzyme activity	inhibitor		1 µM	activity vs control	94%
CCN1CCC2(CC1)NC(=O)c1c(c3ccc(Cl)c(Cl)c3n1C)C2C#N (racemic)	thermal stability		DSF	10 µM	ΔTm	1 °C
O=S(=O)(c1cccc2cnccc12)N1CCCNCC1	cell-free assay			0.5 µM	remaining signal	40.5%
CS(=O)(=O)Nc1cccc(-c2csc(NC(=O)CSc3nc4nccnc4c(=O)n3CCc3ccccc3)n2)c1	enzyme activity	inhibitor		10 µM	inhibition	-5%
CC(C)(O)[C@H]1CC[C@H](Nc2ccc3ncc(-c4cccc(C(F)(F)F)c4)n3n2)CC1	enzyme activity	inhibitor		1 µM	remaining activity	65.5%
COc1ccc(-c2cc3nccn3c(Nc3ncccc3C(N)=O)n2)cc1OC.Cl	enzyme activity	inhibitor		1 µM	activity vs control	50%
CS(=O)(=O)N1CCCC(NC(=O)[C@H](CCC2CCCCC2)NC(=O)c2ccc(CNc3ncnc4c3nnn4-c3ccccc3)cc2)C1 (some centres unmarked)	cell-free assay		competition with immobilised ligand	0.1 µM	remaining binding	98%
Cn1c2c(Cl)c(Cl)ccc2c2cc(N)[nH]c(=O)c21	thermal stability		DSF	10 µM	ΔTm	0.6 °C
Cc1sc(C(=O)NC2COC2)cc1-n1cc(NC(=O)Nc2c(F)cccc2Cl)cn1	enzyme activity	inhibitor		10 µM	remaining activity	76.8%
O=c1c(O)c(-c2ccc(O)c(O)c2)oc2cc(O)cc(O)c12	enzyme activity	inhibitor		1 µM	activity vs control	69%
CN(C(=O)c1ccccc1)c1cc(N(C)c2ccc3c(c2)CCc2ccc(C(=O)NCCN4CCOCC4)cc2C3=O)ccc1F	cell-free assay		competition with immobilised ligand	1 µM	remaining binding	100%
N#CCCc1ccc2c(c1)-c1[nH]c3ccc([N+](=O)[O-])cc3c1CC(=O)N2	cell-free assay			0.5 µM	remaining signal	78%
COc1cc2ncnc(Nc3ccc(Oc4ccccc4)c(C)c3C)c2cc1OC	enzyme activity	inhibitor		1 µM	inhibition	4%
CCCCNc1ncc2c(-c3ccc(F)cc3)nn(C[C@H]3CC[C@H](N)CC3)c2n1	target engagement in cells	inhibitor	chemoproteomics	20 mM	inhibition	-43.3%
CS(=O)(=O)NCC[C@H](NC(=O)c1cncc2c1cnn2-c1ccc(F)cc1)c1ccnc(S(C)(=O)=O)c1	cell-free assay		competition with immobilised ligand	1 µM	remaining binding	100%
C[S+]([O-])c1ccc(-c2nc(-c3ccncc3)c(-c3ccc(F)cc3)[nH]2)cc1 (centres unmarked)	cell-free assay			0.5 µM	remaining signal	96.5%
C[C@H]1CCN(c2nccc(-c3cnn4ncccc34)n2)C1	binding			1 µM	remaining binding	100%
C[C@@]1(Cc2ccc(C#N)cc2)C(=O)N(c2cc(Cl)cc(Cl)c2)c2ncc(C(=O)NC3(c4nc(C5CCC5)no4)CC3)n21	cell-free assay		competition with immobilised ligand	1 µM	remaining binding	100%
COc1cccc2c(NCc3ccccc3)nc(-n3c(N)nc4ccccc43)nc12	target engagement in cells	inhibitor	chemoproteomics	20 mM	inhibition	0.9%

Compound	observed	mode	technique	concentration	quantity	value
O=C1Nc2ccc(Cl)cc2C1=Cc1cc(Cl)c(O)c(Cl)c1	cell-free assay			0.5 µM	remaining signal	93%
Cc1ccc(C(=O)Nc2ccc(CN3CCN(C)CC3)c(C(F)(F)F)c2)cc1C#Cc1cnc2cccnn12	enzyme activity	inhibitor		23.5 nM	remaining activity	100%
FC(F)(F)c1ccc2c(c1)nc(-c1cccnc1)n2C1CC1	cell-free assay		competition with immobilised ligand	1 µM	remaining binding	100%
COc1cc(-c2cc(-c3ccc(N4CCNCC4)cc3)cnc2C)cc(OC)c1OC	enzyme activity	inhibitor		0.1 µM	inhibition	10%
CCCCN(CCCC)C(=O)CN1C[C@H](c2cc(OC)c3c(c2)OCO3)[C@@H](C(=O)O)[C@@H]1CC(C)(C)CCC	cell-free assay		competition with immobilised ligand	1 µM	remaining binding	100%
CC(C)(C)c1nc(-c2cccc(NS(=O)(=O)c3c(F)cccc3F)c2F)c(-c2ccnc(N)n2)s1	enzyme activity	inhibitor	radiometric	1 µM	remaining activity	101%
COc1cc(-c2cn(C3CCc4c(F)cccc4N(CC(F)(F)F)C3=O)nn2)ccc1-n1cnc(C)c1 (centres unmarked)	cell-free assay		competition with immobilised ligand	1 µM	remaining binding	96%
Cl.Cl.O=C(NCCCNc1nc(Nc2cccc(CN3CCOCC3)c2)ncc1C1CC1)C1CCC1	enzyme activity	inhibitor		1 µM	activity vs control	52%
O=C(NC[C@@H]1[C@H]2CN(C(=O)OCc3cc(C(F)(F)F)cc(C(F)(F)F)c3)C[C@@H]12)c1ccc2[nH]nnc2c1	cell-free assay		competition with immobilised ligand	1 µM	remaining binding	100%
Nc1ncnc2occ(-c3ccc(NC(=O)Nc4cc(C(F)(F)F)ccc4F)cc3)c12	cell-free assay	inhibitor		20 µM	remaining signal	83%
COc1cc2ncnc(Nc3ccc(F)c(Cl)c3)c2cc1OCCCN1CCOCC1	cell-free assay			0.5 µM	remaining signal	105%
C[C@@H](c1ccc2nccn2c1)n1nnc2ncc(-c3cnn(C)c3)nc21	enzyme activity	inhibitor		1 µM	activity vs control	91%
CC1(C)NC(=O)c2[nH]c3c(Cl)c(Cl)ccc3c2C1C#N (centres unmarked)	thermal stability		DSF	10 µM	ΔTm	0.4 °C
Nc1cc(N)c(N)cc1N	enzyme activity	inhibitor		1 µM	activity vs control	72%
CN(C)C1CCN(CC#Cc2nn(C3CCCC3)c3nc(NCc4ccccc4)ncc23)C1 (centres unmarked)	enzyme activity	inhibitor	FRET	1 µM	inhibition	1%
Cc1cc(F)c(Nc2ncnc3cc(OCc4ccccc4)ccc23)cc1O.Cl	enzyme activity	inhibitor		1 µM	activity vs control	89%
O=C(Nc1cnn(-c2csc(C(=O)NC3COC3)c2)c1)Nc1c(F)cccc1Cl	enzyme activity	inhibitor		5 µM	remaining activity	96.5%
Cc1c(NC(=O)c2cc3c(s2)CCCC3)cccc1-c1cn(C)c(=O)c(Nc2ccc([C@@H]3C(=O)N(C)CCN3C)cc2)n1	enzyme activity	inhibitor		1 µM	activity vs control	76%
Cn1cncc1C1=CN(c2ncnc3[nH]cnc23)CCS1	enzyme activity	inhibitor	radiometric	50 nM	inhibition	18.8%
